Compound activity (PubChem BioAssay)
Apaf1 inhib – human Apaf-1 inhibition | inhibition, % at 20 µM | reconstituted apoptosome caspase-3 activity, DEVD-Rh110 fluorescence | AID 489030 | hit rate 0.71% among 330,000; active = inhibition of at least 40% at 20 µM;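 note: plate controls were DMSO wells for no effect and DEVD-CHO caspase inhibitor wells for full effect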
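Material: reconstituted apoptosome with Apaf-1, cytochrome c, caspase-9, procaspase-3, dATP; medium: pH 7.5 Hepes buffer with CHAPS, BSA, DTT; also added: cytochrome c and DEVD-Rh110 substrate; timing: 30 min plus 50 min, RT; signal: Rh110 fluorescence intensity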
SUMO HTRF inh – SUMOylation inhibition. hit rate 0.36% among 290,000. P63279. HTRF SUMOylation assay, SAE1/SAE2 + UBC9, in vitro. inhibition, % at 35 µM. AID 2006; in the data active = inhibition above about 50%, passing the limit was not always enough
PAD4 inh – inhibitors of human PAD4; Q9UM07; recombinant PAD4, RCA probe fluorescence polarization; inhibition, % at 6.36 µM; hit rate 0.41% among 330,000;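 active = percent inhibition above a cutoff equal to the mean of all tested compounds plus 3 SD, cut at about 15% in these data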;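 note: 0% = PAD4 with RCA probe and DMSO and 100% = probe without PAD4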
Rin1 Abl inh – blocks binding of human Rin1 to Abl; P00519+Q13671; TR-FRET Rin1/Abl binding, biochemical; inhibition, % at 7.35 µM; hit rate 0.4% among 360,000; AID 588664; in the data active = inhibition above about 5%, passing the limit was not always enough
UBC13 polyUb – inhibitors of human UBC13 polyubiquitin chain formation | P61088 | TR-FRET | inhibition, % at 20 µM | hit rate 0.47% among 330,000 | AID 485273; in the data active = inhibition above about 45%, passing the limit was not always enough
Target sequence (P61088 whole entry, looked up): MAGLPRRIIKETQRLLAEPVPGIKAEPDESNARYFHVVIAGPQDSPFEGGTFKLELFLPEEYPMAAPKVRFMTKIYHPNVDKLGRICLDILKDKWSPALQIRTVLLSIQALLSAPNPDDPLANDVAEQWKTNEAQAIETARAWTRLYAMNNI
GSTO1 inh – GSTO1 inhibition, counter-screen for RBBP9 inhibitors; recombinant GSTO1, activity-based probe fluorescence polarization; P78417; hit rate 1.1% among 300,000; inhibition, % at 5.96 µM; AID 1974;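 active = inhibition above the campaign mean inhibition plus 3 SD, cut at about 35% in these data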;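 note: 0% = GSTO1-1 with DMSO and 100% = wells lacking GSTO1-1 enzyme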
Target sequence (P78417 whole entry, looked up): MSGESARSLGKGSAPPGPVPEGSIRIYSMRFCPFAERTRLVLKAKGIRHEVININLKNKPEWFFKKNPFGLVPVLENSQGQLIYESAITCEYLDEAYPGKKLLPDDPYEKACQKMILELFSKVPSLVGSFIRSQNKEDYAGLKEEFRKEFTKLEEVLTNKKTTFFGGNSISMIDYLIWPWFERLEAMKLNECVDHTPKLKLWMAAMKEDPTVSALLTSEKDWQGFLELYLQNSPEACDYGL
Rin1-Abl confirm – confirmation of inhibitors of human Rin1-Abl interaction; shares compounds with Rin1 Abl inh; TR-FRET Rin1-Abl binding, purified proteins; inhibition, % at 7.35 µM; hit rate 49% among 1,300; AID 602124
GFP quench – counter-screen for Rin1-Abl inhibitors: GFP fluorescence quenchers; AID 602125; shares compounds with Rin1 Abl inh; inhibitors/quenchers counterscreen; hit rate 8.5% among 1,300; inhibition, % at 6.75 µM;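 note: ABL1-eGFP fusion protein alone without its partner RIN1-SBP; 0% = protein with vehicle and 100% = wells lacking protein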
GFP quench dose – counter-screen for Rin1-Abl inhibitors: GFP quenchers, dose response | shares compounds with Rin1 Abl inh | GFP fluorescence interference/quenching counterscreen | IC50, µM | 230 tested, under 10 active; call rule not given here;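 note: ABL1-eGFP fusion protein alone without its RIN1 binding partner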
* marks the source's active call; other numbers are inactive results; . = no result shown. Hits are enriched below; roughly 2.2% of the tested compounds scored in any of these assays. Cut-off read from the data, not from the text of the source, unless noted: active = inhibition above about 6.5%; inactive = the rest.

SMILES | Apaf1 inhib | SUMO HTRF inh | PAD4 inh | Rin1 Abl inh | UBC13 polyUb | GSTO1 inh | Rin1-Abl confirm | GFP quench | others
C[C@]12C(=O)N(c3ccc(F)cc3)C(=O)N1[C@H]1c3ccccc3OC[C@@H]1[C@H]2c1ccccc1 | 13.2 | . | -2.8 | 3.4 | 13.1 | . | . | .
O=c1cc(-c2ccccc2)cc(-c2ccccc2)n1O | 7.0 | . | -1.1 | -0.3 | -0.7 | 11.1 | . | .
Cc1c(Br)c([N+](=O)[O-])nn1CC(=O)NC1CCCCCC1 | 4.4 | -0.9 | 3.1 | -1.9 | 2.0 | 5.4 | . | .
S=C(NCc1ccccc1)N1CCN(C2CCCCC2)CC1 | -33.5 | 18.4 | 0.7 | -1.2 | 0.9 | -2.5 | . | .
Cc1c(S(=O)(=O)N2CCN(C(=O)c3ccco3)CC2)c(=O)n(C)c(=O)n1C | -6.1 | 1.9 | -1.4 | 8.2* | 3.1 | -1.8 | -0.7 | -0.1
Cc1cccc(N(Cc2ccccc2)C(=O)Cc2ccc(S(=O)(=O)N3CCOCC3)s2)c1 | 19.5 | . | -2.3 | 14.4* | -8.4 | -10.0 | 25.8* | 0.6 | GFP quench dose=>67.5
CC1C(=O)N2CCCc3cc(NC(=O)c4ccccc4F)cc1c32 (configuration not stated) | 4.2 | . | -0.2 | 0.3 | -5.1 | 15.2 | . | .
O=c1cc(CO)oc(CN2CCCC2)c1O | -18.0 | 23.3 | 1.9 | 27.0* | -2.1 | 29.0 | 2.8 | 0.2
Cc1c(NS(=O)(=O)c2cccc(C(=O)NCc3cccc(Cl)c3)c2)c(=O)n(-c2ccccc2)n1C | . | . | . | 4.7 | . | . | . | .
CCN1C(=O)N2C[C@H]3CON(C)[C@H]3C[C@H]2c2ccccc21 | . | . | . | -1.0 | . | . | . | .
Cc1cccc(C(=O)N2CCCC(CCC(=O)N3CCN(c4ccccn4)CC3)C2)c1C (configuration not stated) | -3.5 | 3.5 | -4.8 | 11.5* | -0.4 | -0.6 | 4.2 | 0.4
Cc1cccc(NC(=O)[C@@H](CC(C)C)NC(=O)[C@@H]2Cc3ccccc3CN2)c1 | 5.6 | 5.5 | -1.6 | 29.5* | 1.8 | -0.1 | 2.2 | 1.1
CCCCCC1NC(=O)NC1CCCCCC(=O)O (configuration not stated) | -2.0 | 6.1 | -0.5 | 14.0* | 8.9 | -3.4 | 14.1* | 0.2
Cc1cccc(C)c1NC(=O)c1csc([C@H]2C[C@H](O)[C@@H](CO)O2)n1 | . | . | . | 5.9 | . | . | . | .
CN1CCN(Cc2oc(CO)cc(=O)c2O)CC1 | -9.5 | 15.9 | 2.5 | 12.0* | 6.7 | 5.7 | -0.6 | -0.5
CNS(=O)(=O)c1cccc(C(=O)OCC(=O)NC(C)CCc2ccccc2)c1 (configuration not stated) | -1.0 | 12.9 | 7.1 | -0.5 | 1.9 | 6.8 | . | .
O=C(Nc1ccn(CCCN2CCN(Cc3ccc(F)cc3)CC2)c(=O)n1)OCc1ccccc1 | . | . | . | 18.8* | . | . | 19.5* | -0.5 | GFP quench dose=>67.5
O=C(Nc1cccc(NC(=O)c2cccnc2)c1)c1cccnc1 | -13.7 | -11.9 | 0.8 | 8.6* | 2.5 | 4.0 | -1.8 | 0.2
C=CCn1c(SCC(=O)N2CCOCC2)nnc1C(C)NC(=O)c1ccccc1 (configuration not stated) | 0.0 | 9.4 | 0.0 | 7.2* | -11.4 | -0.3 | -1.4 | -0.3
Cc1ccc(S(=O)(=O)N(CC(=O)NCc2ccncc2)Cc2ccc(F)cc2)cc1 | 2.3 | 2.7 | 1.4 | -2.1 | 3.3 | -2.0 | . | .
O=C(Cn1ccc(NC(=O)OCc2ccccc2)nc1=O)NCCCN1CCCC1=O | 4.3 | . | -4.9 | 11.7* | -9.9 | . | 6.6* | -0.1
Cc1ccc(OCc2nc(-c3ccccn3)no2)c(Br)c1 | 21.3 | 10.2 | -0.5 | -0.5 | -1.6 | 2.8 | . | .
CCCCNC(=O)C1(C)CCN1C(=O)c1ccc2ccccc2n1 (configuration not stated) | . | . | . | -3.5 | . | . | . | .
O=S(=O)(c1ccccc1S(=O)(=O)N1CCCCC1)N1CCCCC1 | -2.3 | 13.7 | 1.5 | -3.9 | 4.5 | -1.2 | . | .
